ChEMBL document CHEMBL4190252, “Synthesis, antitumor activity and CDK1 inhibiton of new thiazole nortopsentin analogues” (Eur J Med Chem, 2017)
Activity calls are given as the source filed them. No cut-off for these calls is given here.

What was measured:
CCRF-CEM = assay: Growth inhibition of human CCRF-CEM cells incubated for 48 hrs by sulforhodamine B assay; type: functional
Summary of the method: (§1)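 NCI full panel screen: five 10-fold dilutions (10^-4–10^-8 M). GI50 is the molar concentration giving 50% inhibition of net cell growth.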

NCI-H23 = assay: Growth inhibition of human NCI-H23 cells incubated for 48 hrs by sulforhodamine B assay; type: functional; conditions: NCI-H23, 48 h; summary of the method: as §1
NCI-H322M = assay: Growth inhibition of human NCI-H322M cells incubated for 48 hrs by sulforhodamine B assay; type: functional; summary of the method: as §1
NCI-H460 = assay: Growth inhibition of human NCI-H460 cells incubated for 48 hrs by sulforhodamine B assay; type: functional; conditions: NCI-H460, 48 h; summary of the method: as §1
NCI-H522 = assay: Growth inhibition of human NCI-H522 cells incubated for 48 hrs by sulforhodamine B assay; type: functional; conditions: NCI-H522, 48 h; summary of the method: as §1
HCT-116 = assay: Growth inhibition of human HCT116 cells incubated for 48 hrs by sulforhodamine B assay; type: functional; conditions: HCT-116, 48 h; summary of the method: as §1
HCT-15 = assay: Growth inhibition of human HCT15 cells incubated for 48 hrs by sulforhodamine B assay; type: functional; conditions: HCT-15, 48 h; summary of the method: as §1
KM12 = assay: Growth inhibition of human KM12 cells incubated for 48 hrs by sulforhodamine B assay; type: functional; conditions: KM12, 48 h; summary of the method: as §1
SW-620 = assay: Growth inhibition of human SW620 cells incubated for 48 hrs by sulforhodamine B assay; type: functional; conditions: SW-620, 48 h
Summary of the method: (§2)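 NCI full-panel human tumour cell screen. Cells were exposed to five 10-fold dilutions from 10^-4 to 10^-8 M. GI50 is the molar concentration giving 50% inhibition of net cell growth, and a mean graph midpoint was calculated across the panel.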

SF-268 = assay: Growth inhibition of human SF268 cells incubated for 48 hrs by sulforhodamine B assay; type: functional; conditions: SF-268, 48 h; summary of the method: as §1
SNB-19 = assay: Growth inhibition of human SNB19 cells incubated for 48 hrs by sulforhodamine B assay; type: functional; conditions: SNB-19, 48 h; summary of the method: as §2
SNB-75 = assay: Growth inhibition of human SNB75 cells incubated for 48 hrs by sulforhodamine B assay; type: functional; conditions: SNB-75, 48 h; summary of the method: as §2
U-251 = assay: Growth inhibition of human U251 cells incubated for 48 hrs by sulforhodamine B assay; type: functional; conditions: U-251, 48 h; summary of the method: as §2
LOX IMVI = assay: Growth inhibition of human LOXIMVI cells incubated for 48 hrs by sulforhodamine B assay; type: functional; summary of the method: as §1
Malme-3M = assay: Growth inhibition of human MALME-3M cells incubated for 48 hrs by sulforhodamine B assay; type: functional; summary of the method: as §1
MDA-MB-435 = assay: Growth inhibition of human MDA-MB-435 cells incubated for 48 hrs by sulforhodamine B assay; type: functional; conditions: MDA-MB-435, 48 h; summary of the method: as §1
UACC-257 = assay: Growth inhibition of human UACC257 cells incubated for 48 hrs by sulforhodamine B assay; type: functional; conditions: UACC-257, 48 h; summary of the method: as §2
OVCAR-4 = assay: Growth inhibition of human OVCAR4 cells incubated for 48 hrs by sulforhodamine B assay; type: functional; conditions: OVCAR-4, 48 h; summary of the method: as §1
OVCAR-5 = assay: Growth inhibition of human OVCAR5 cells incubated for 48 hrs by sulforhodamine B assay; type: functional; conditions: OVCAR-5, 48 h; summary of the method: as §1
786-0 = assay: Growth inhibition of human 786-0 cells incubated for 48 hrs by sulforhodamine B assay; type: functional; conditions: 786-0, 48 h; summary of the method: as §1
A498 = assay: Growth inhibition of human A498 cells incubated for 48 hrs by sulforhodamine B assay; type: functional; conditions: A498, 48 h; summary of the method: as §1
SN12C = assay: Growth inhibition of human SN12C cells incubated for 48 hrs by sulforhodamine B assay; type: functional; summary of the method: as §2
DU-145 = assay: Growth inhibition of human DU145 cells incubated for 48 hrs by sulforhodamine B assay; type: functional; conditions: DU-145, 48 h; summary of the method: as §1
T47D = assay: Growth inhibition of human T47D cells incubated for 48 hrs by sulforhodamine B assay; type: functional; summary of the method: as §2
MCF7 [1] = assay: Induction of apoptosis in human MCF7 cells assessed as viable cells at 2 x 10^-6 M after 72 hrs by Annexin V/propidium iodide double staining-based flow cytometry (reference value: 98.9%); type: functional; conditions: MCF7, 72 h, read-out: Activity
Summary of the method: (§3)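 MCF-7 cells were grown in RPMI with 10% FBS, 2 mM L-glutamine and antibiotics at 37 °C in 5% CO2. They were seeded at 2.0 x 10^5 cells/cm2 in triplicate, left to adhere overnight, then treated for 72 h; DMSO 0.1% served as vehicle. Trypsinised cells at 2.0 x 10^5/mL were stained with annexin V-FITC and PI for 15 min at room temperature in the dark. At least 1.0 x 10^4 cells were gated into viable, early apoptotic, late apoptotic and necrotic quadrants.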

MCF7 [2] = assay: Induction of apoptosis in human MCF7 cells assessed as early apoptotic cells at 2 x 10^-6 M after 72 hrs by Annexin V/propidium iodide double staining-based flow cytometry (reference value: 1%); type: functional; summary of the method: as §3
MCF7 [3] = assay: Cell cycle arrest in human MCF7 cells assessed as increase in accumulation at G2/M phase at GI50 concentration after 48 hrs by propidium iodide-staining based flow cytometry; type: functional
Summary of the method: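 Cells were trypsinized, washed in cold PBS, and 1 x 10^6 cells stained with 20 µg/ml PI plus 200 µg/ml RNase for 30 min at room temperature in the dark. At least 1x 10^4 cells were analysed by flow cytometry. Mean±SD of three experiments in triplicate.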

Caco-2 = assay: Cytotoxicity against human Caco2 cells assessed as reduction in cell viability after 72 hrs by MTT assay; type: cell-based; conditions: caco-2, 72 h
Summary of the method: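 Caco-2 cells grown in RPMI with 10% FBS and L-glutamine, then treated 15 days after confluence, once differentiated into normal intestinal-like cells. Seeded at 2 × 10^4 cells/well and exposed 72 h to 5–100 µM, DMSO 0.1% vehicle. MTT 2 h at 37 °C, formazan in DMSO, absorbance 570 nm. Vehicle control = 100%; LC50 from viability-versus-concentration plot. At least three experiments in triplicate.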

[4] = Selectivity index, ratio of LC50 for human Caco2 cells to GI50 for human MCF7 cells; type: toxicity; conditions: Caco2 cells (LC50) and MCF7 cells (GI50), read-out: Selectivity Index
Summary of the method: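 Caco-2 cells were differentiated to a normal intestinal-like state for 15 days after confluence, seeded at 2 x 10^4 cells/well in RPMI, and treated with 5–100 µM for 72 h. MTT was added for 2 h at 37 °C, formazan was dissolved in DMSO and read at 570 nm. LC50 came from viability-versus-concentration plots, with at least three experiments in triplicate. SI is the Caco-2 LC50 divided by the MCF-7 GI50.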

[5] = test system: Panel NCI-60 (60 carcinoma cell lines); assay: Growth inhibition of human NCI60 cells at 10^-5 M incubated for 48 hrs by sulforhodamine B assay; type: functional, cell-based
RPMI-8226 = assay: Growth inhibition of human RPMI8226 cells incubated for 48 hrs by sulforhodamine B assay; type: functional; conditions: RPMI-8226, 48 h; summary of the method: as §1

For `COCCn1cc(-c2csc(-c3c[nH]c4ccccc34)n2)c2cccnc21`, the GI50 (CCRF-CEM) was > 100 µM, the GI50 (NCI-H23) was 4.58 µM and the GI50 (NCI-H322M) was > 100 µM. For the same compound, the GI50 (NCI-H460) was 3.4 µM, the GI50 (NCI-H522) was 2.07 µM and the GI50 (HCT-116) was 3.63 µM. The GI50 (HCT-15) was 2.34 µM, the GI50 (KM12) was 0.76 µM and the GI50 (SW-620) was 3.52 µM. For the same compound, the GI50 (SF-268) was 6.98 µM, the GI50 (SNB-19) was 16.2 µM and the GI50 (SNB-75) was 1.43 µM. It also gave a GI50 (U-251) of 6.12 µM, a GI50 (LOX IMVI) of 3.96 µM and a GI50 (Malme-3M) of 3.58 µM. For the same compound, the GI50 (MDA-MB-435) was 0.86 µM, the GI50 (UACC-257) was > 100 µM and the GI50 (OVCAR-4) was 1.76 µM. It also gave a GI50 (OVCAR-5) of 28.2 µM, a GI50 (786-0) of 6.25 µM and a GI50 (A498) of 3.03 µM. The GI50 (SN12C) was > 100 µM, the GI50 (DU-145) was 15.4 µM and the GI50 (T47D) was 0.42 µM. The viability at 2 µM (MCF7 [1]) was 53.4%, the Activity (MCF7 [2]) was 46.5% and the Activity (MCF7 [3]) was “Active”. For the same compound, the LC50 (Caco-2) was 71.4 µM, the selectivity ratio [4] was 41 and the “growth inhibition (GI)” value [5] was “Active”.
In the case of `COCCn1cc(-c2nc(-c3c[nH]c4ncccc34)cs2)c2cc(OC)ccc21`, the GI50 (CCRF-CEM) is reported as 6.7 µM, the GI50 (RPMI-8226) is reported as 7.09 µM and the GI50 (NCI-H23) is reported as 1.63 µM. The GI50 (NCI-H322M) was 1.95 µM, the GI50 (NCI-H460) was 1.32 µM and the GI50 (NCI-H522) was 5.18 µM. It also gave a GI50 (HCT-116) of 4.55 µM, a GI50 (HCT-15) of 2.15 µM and a GI50 (KM12) of 0.16 µM. The GI50 (SW-620) was 4.5 µM, the GI50 (SF-268) was 4.42 µM and the GI50 (SNB-19) was 9.71 µM. For the same compound, the GI50 (SNB-75) was 1.1 µM, the GI50 (U-251) was 4.43 µM and the GI50 (LOX IMVI) was 3.69 µM. It also gave a GI50 (Malme-3M) of 12.6 µM, a GI50 (MDA-MB-435) of 6.41 µM and a GI50 (UACC-257) of 4.26 µM. For the same compound, the GI50 (OVCAR-4) was 0.03 µM, the GI50 (OVCAR-5) was 0.61 µM and the GI50 (786-0) was 3.44 µM. The GI50 (A498) was 1.87 µM, the GI50 (SN12C) was 5.51 µM and the GI50 (DU-145) was 4.28 µM. For the same compound, the GI50 (T47D) was 0.04 µM, the Activity (MCF7 [3]) was “Active” and the LC50 (Caco-2) was < 100 µM. For the same compound, the “growth inhibition (GI)” value [5] was “Active”.
For `COCCn1cc(-c2csc(-c3c[nH]c4ccc(Br)cc34)n2)c2cccnc21`, the GI50 (RPMI-8226) was 5.14 µM, the GI50 (NCI-H23) was 3.21 µM and the GI50 (NCI-H322M) was 11.8 µM. The GI50 (NCI-H460) was 3.07 µM, the GI50 (NCI-H522) was 2.17 µM and the GI50 (HCT-116) was 3.84 µM. For the same compound, the GI50 (HCT-15) was 3.14 µM, the GI50 (KM12) was 2.74 µM and the GI50 (SW-620) was 3.3 µM. The GI50 (SNB-19) was 12.2 µM, the GI50 (SNB-75) was 4.72 µM and the GI50 (U-251) was 6.18 µM. For the same compound, the GI50 (LOX IMVI) was 2.67 µM, the GI50 (Malme-3M) was 3.66 µM and the GI50 (MDA-MB-435) was 4.12 µM. The GI50 (UACC-257) was 8.69 µM, the GI50 (OVCAR-4) was 2.74 µM and the GI50 (OVCAR-5) was 4.83 µM. It also gave a GI50 (786-0) of 4.03 µM, a GI50 (A498) of 3.02 µM and a GI50 (SN12C) of 7.72 µM. For the same compound, the GI50 (T47D) was 1.97 µM, the viability at 2 µM (MCF7 [1]) was 63.6% and the Activity (MCF7 [2]) was 36.3%. For the same compound, the LC50 (Caco-2) was 83.3 µM, the selectivity ratio [4] was 46 and the “growth inhibition (GI)” value [5] was “Active”.
In the case of `COCCn1cc(-c2csc(-c3c[nH]c4ccc(F)cc34)n2)c2cccnc21`, the GI50 (NCI-H23) is reported as 3.88 µM, the GI50 (NCI-H322M) is reported as > 100 µM and the GI50 (NCI-H460) is reported as 3.38 µM. It also gave a GI50 (NCI-H522) of 2.19 µM, a GI50 (HCT-116) of 3.77 µM and a GI50 (HCT-15) of 2.35 µM. The GI50 (KM12) was 1.77 µM, the GI50 (SW-620) was 3.63 µM and the GI50 (SF-268) was 7.67 µM. It also gave a GI50 (SNB-19) of 98 µM, a GI50 (SNB-75) of 2.97 µM and a GI50 (U-251) of 5.14 µM. The GI50 (LOX IMVI) was 3.44 µM, the GI50 (Malme-3M) was 4.54 µM and the GI50 (MDA-MB-435) was 0.9 µM. For the same compound, the GI50 (OVCAR-4) was 2.59 µM, the GI50 (OVCAR-5) was 10.1 µM and the GI50 (786-0) was 5.12 µM. The GI50 (A498) was 3.26 µM, the GI50 (SN12C) was > 100 µM and the GI50 (DU-145) was 18.8 µM. For the same compound, the GI50 (T47D) was 0.65 µM, the viability at 2 µM (MCF7 [1]) was 70.7% and the Activity (MCF7 [2]) was 29.2%. The Activity (MCF7 [3]) was “Active”, the LC50 (Caco-2) was 96.1 µM and the selectivity ratio [4] was 46. The “growth inhibition (GI)” value [5] was “Active”.
